# Assay results pooled from the literature.
# Target: Activated CDC42 kinase 1 (TNK2, Homo sapiens, UniProt Q07912)
SMILES,effect on,method,tested at,remaining binding [%]
Cc1c(-c2ccccc2)oc2c(C(=O)OCCN3CCCCC3)cccc2c1=O,cell-free assay,competition with immobilised ligand,10 µM,94
CCN1CCN(Cc2ccc(C(=O)Nc3ccc(C)c(Oc4ccc5c(c4)CC(=O)N5)c3)cc2C(F)(F)F)CC1,binding,competition with immobilised ligand,1 µM,100
CNC(=O)[C@@H]1CC[C@@H](n2c(-c3ccc4cnccc4c3)nc3ccc(C(=O)NCc4cccc(C(N)=O)c4)cc32)C1,binding,competition with immobilised ligand,1 µM,100
N[C@@H]1CCN(c2nccc(-c3cnn4ncccc34)n2)C1,binding,,1 µM,100
COc1cccc(CNC(=O)c2nc3scc(COCc4ccc(C(=O)O)cc4)c3c(=O)[nH]2)c1,cell-free assay,competition with immobilised ligand,1 µM,89.6
C[C@@H]1CCN(c2nccc(-c3cnn4ncccc34)n2)C1,binding,,1 µM,100
CNC(=O)c1cc(Oc2ccc(NC(=O)Nc3ccc(Cl)c(C(F)(F)F)c3)cc2)ccn1,cell-free assay,competition with immobilised ligand,0.1 µM,100
O=C(c1ccc(Nc2ncc(Cl)c(-c3ccc(Cl)s3)n2)cc1)N1CCC(N2CCCC2)CC1,binding,competition with immobilised ligand,1 µM,44
CCN(CC)Cc1cc(Nc2ccnc3cc(Cl)ccc23)ccc1O,cell-free assay,competition with immobilised ligand,0.1 µM,89
Cc1cnn2ncc(-c3ccnc(N(C)C)n3)c2c1,binding,,1 µM,100
C[C@@H]1CN(c2cc(-c3n[nH]c4ccc(OC5(C)CC5)cc34)ncn2)C[C@H](C)O1,cell-free assay,competition with immobilised ligand,0.1 µM,79
CN1CC[C@H](c2c(O)cc(O)c3c(=O)cc(-c4ccccc4Cl)oc23)[C@H](O)C1,cell-free assay,competition with immobilised ligand,10 µM,74
CN([C@@H]1CCc2c(CC(=O)O)c3ccccc3n2C1)S(=O)(=O)c1ccc(F)cc1,cell-free assay,competition with immobilised ligand,1 µM,100
Nc1ncc2c(n1)-c1c([nH]c3ccc(C#CC4CC4)cc13)CCCC2,binding,competition with immobilised ligand,1 µM,100
CN(CCCC(F)(F)F)c1nccc(-c2cnn3ncccc23)n1,binding,,1 µM,83
Cc1c(C(=O)O)cc(-c2ccc(C3CCNCC3)cc2)c2ccc(-c3ccc(C(F)(F)F)cc3)cc12,binding,competition with immobilised ligand,1 µM,100
CN(C)c1nccc(-c2cnn3ncccc23)n1,binding,,1 µM,100
Cc1nc(Cc2cccc(C(F)(F)F)c2)sc1-c1ccc(C(N)=O)nc1,cell-free assay,competition with immobilised ligand,1 µM,100
c1cncc(-c2cccc(Nc3nccc(NC4CCCCC4)n3)c2)c1,binding,competition with immobilised ligand,10 µM,43
O=C(NCCCN1CCOCC1)c1ccc(Nc2nccc(-c3cc4ccccc4s3)n2)cc1,binding,competition with immobilised ligand,1 µM,63
COc1cc2ncnc(Nc3ccc(F)c(Cl)c3)c2cc1OCCCN1CCOCC1,cell-free assay,competition with immobilised ligand,0.1 µM,100
O=C(NCC1CCOCC1)c1n[nH]cc1NC(=O)c1c(F)cccc1F,binding,competition with immobilised ligand,1 µM,98
CN(C)c1ncc(F)c(-c2cnn3ncccc23)n1,binding,,1 µM,77
CNCc1ccccc1-c1csc([C@@H](C)Nc2nc(C)nc3cc(OC)c(OC)cc23)c1,cell-free assay,competition with immobilised ligand,1 µM,100
Cc1nc(Nc2ncc(C(=O)Nc3c(C)cccc3Cl)s2)cc(N2CCN(CCO)CC2)n1,cell-free assay,competition with immobilised ligand,0.1 µM,4
C[C@H](c1ccc(F)cc1)N(Cc1cccc(C(=O)O)c1)C(=O)c1cnc2ccccc2c1,cell-free assay,competition with immobilised ligand,1 µM,100
O=C(NCCCN1CCOCC1)c1ccc(Nc2ncc(Cl)c(-c3ccc(Cl)s3)n2)cc1,binding,competition with immobilised ligand,1 µM,53
CCN(CC)CCNC(=O)c1c(C)[nH]c(/C=C2\C(=O)Nc3ccc(F)cc32)c1C,cell-free assay,competition with immobilised ligand,0.1 µM,93
Cc1c(NC(=O)c2cc(C(N)=O)nc3cc(F)ccc23)c(C(F)(F)F)nn1Cc1ccc(C#N)cc1,cell-free assay,competition with immobilised ligand,1 µM,71
C=CC(=O)N1CCC(C(=O)NCC(=O)N2CCN(c3nc(-c4cnc(N)nc4C(F)F)nc(N4CCOCC4)n3)CC2)CC1,binding,competition with immobilised ligand,1 µM,100
CS(=O)(=O)CCNCc1ccc(-c2ccc3ncnc(Nc4ccc(OCc5cccc(F)c5)c(Cl)c4)c3c2)o1,cell-free assay,competition with immobilised ligand,10 µM,93
